# Reference: ChEMBL document CHEMBL1136882, “Mechanism-based inhibitors of serine proteases with high selectivity through optimization of S' subsite binding” (Bioorg Med Chem, 2009)
# Active and inactive are the calls of the source. The calls are words filed in the database; no cut-off is given here.
# How the values were obtained:
# [1] = target: T1, Neutrophil elastase (Homo sapiens) (UniProt P08246); test: Inhibition of human neutrophil elastase at inhibitor to enzyme ratio of 500 after 30 mins
# T1 sequence (whole entry): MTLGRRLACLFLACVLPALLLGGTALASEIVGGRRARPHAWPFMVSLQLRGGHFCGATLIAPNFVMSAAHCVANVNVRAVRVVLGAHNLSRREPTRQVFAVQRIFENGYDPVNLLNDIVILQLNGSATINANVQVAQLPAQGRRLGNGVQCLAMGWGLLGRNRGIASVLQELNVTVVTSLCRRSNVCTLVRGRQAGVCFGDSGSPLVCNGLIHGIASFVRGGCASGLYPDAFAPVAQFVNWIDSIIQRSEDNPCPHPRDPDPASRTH
# Method in brief: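 HNE treated with inhibitor for 30 min at [I]/[E] ratio 500. Residual activity then measured with MeOSuc-AAPV-pNA in 0.1 M HEPES/0.5 M NaCl pH 7.25, reading absorbance at 410 nm.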
# [2] = target: T1, Neutrophil elastase (Homo sapiens); test: Inhibition of human neutrophil elastase assessed as ratio of observed rate constant to drug concentration by incubation method; set-up: unit not given here
# Method in brief: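 HNE incubated with excess inhibitor in 0.1 M HEPES/0.5 M NaCl pH 7.25 with DMSO in a constant-temperature bath (stocks: 70 μM enzyme, 3.5 mM inhibitor). Aliquots taken over time and assayed with MeOSuc-AAPV-pNA, read at 410 nm for 60 s. kobs taken from ln([E]t/[E]0) = −kobs·t; reported as kobs/[I].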
# [3] = target: T2, Myeloblastin (Homo sapiens) (UniProt P24158); test: Inhibition of human PR3 at inhibitor to enzyme ratio of 500 after 30 mins
# T2 sequence (whole entry): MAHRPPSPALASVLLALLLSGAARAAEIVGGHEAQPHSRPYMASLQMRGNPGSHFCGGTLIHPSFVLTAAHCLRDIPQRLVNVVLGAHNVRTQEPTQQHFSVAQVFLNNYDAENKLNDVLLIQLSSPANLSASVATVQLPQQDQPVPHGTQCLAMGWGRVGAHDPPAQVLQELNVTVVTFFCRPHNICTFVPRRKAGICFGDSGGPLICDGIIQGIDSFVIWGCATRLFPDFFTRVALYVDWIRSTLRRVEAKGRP
# Method in brief: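 PR3 (34.5 nM final, from 0.1 M phosphate pH 6.50 stock) preincubated 30 min with inhibitor at [I]/[E] 500 (8.62 μM final). Buffer 0.1 M HEPES/0.5 M NaCl pH 7.25 with DMSO and DTNB. Substrate Boc-Ala-Ala-NVa-SBzl; absorbance read at 410 nm for 2 min. % remaining activity = (v/v0)×100 against a DMSO-only run; duplicate or triplicate.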
# [4] = target: T1, Neutrophil elastase (Homo sapiens); test: Inhibition of human neutrophil elastase assessed as ratio of kinact to Ki by progressive curve method
# Method in brief: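 Progress curves run with 10 nM HNE and 105 μM MeOSuc-AAPV-pNA in 0.1 M HEPES/0.5 M NaCl pH 7.25, 2.5% DMSO, over several [I]/[E] ratios. p-Nitroaniline release followed continuously at 410 nm. kobs obtained by nonlinear fit of A vs t; kobs/[I] corrected for substrate concentration to give kinact/KI. Duplicate determinations.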
# [5] = target: T1, Neutrophil elastase (Homo sapiens); test: Irreversible inhibition of human neutrophil elastase at 37 uM; settings: TDE = time-dependent effect
# Method in brief: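 Inhibitor (37 μM) incubated with HNE (700 nM) in 0.1 M HEPES/0.5 M NaCl pH 7.25, 1% DMSO. Aliquots taken over time and assayed with MeOSuc-AAPV-pNA at 410 nm. Results plotted as percent remaining activity versus time.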
Compound,inhibition [1],Ratio [2],inhibition [3],Ratio [4],Activity [5]
CCC[C@H]1C(=O)N(C(CCC(=O)OC)Sc2ccc(NC(=O)OC(C)(C)C)cc2)S(=O)(=O)N1C (stereo partly drawn),Active,170,inactive,,
CCC[C@H]1C(=O)N(C(CCC(=O)OC)Sc2ccc(NC(=O)NCCc3ccccc3)cc2)S(=O)(=O)N1C (stereo partly drawn),Active,150,inactive,,
CCC[C@H]1C(=O)N(C(CCC(=O)OC)Sc2ccc(NC(=O)CCC(=O)O)cc2)S(=O)(=O)N1C (stereo partly drawn),Active,300,inactive,,
CCC[C@H]1C(=O)N(C(CCC(=O)OC)Sc2ccc(NC(=O)c3ccccc3C(=O)O)cc2)S(=O)(=O)N1C (stereo partly drawn),Active,260,inactive,,

# The remaining lines, values ahead:
inhibition [1],Ratio [2],inhibition [3],Ratio [4],Activity [5],Compound
Active,320,inactive,,,CCC[C@H]1C(=O)N(C(CCC(=O)OC)Sc2ccc(F)cc2)S(=O)(=O)N1C (stereo partly drawn)
Active,,inactive,4580,tde,COC(=O)CCC(Sc1ccc(Cl)cc1)N1C(=O)[C@H](CC(C)C)N(C)S1(=O)=O (stereo partly drawn)
Active,70,inactive,,,CCC[C@H]1C(=O)N(C(CCC(=O)OC)Sc2ccc(OC)cc2)S(=O)(=O)N1C (stereo partly drawn)
Active,20,inactive,,,CCC[C@H]1C(=O)N(C(CCC(=O)OC)Sc2ccc(Cl)cc2)S(=O)(=O)N1C (stereo partly drawn)
Active,110,inactive,,,CCC[C@H]1C(=O)N(C(CCC(=O)OC)Sc2ccc(N)cc2)S(=O)(=O)N1C (stereo partly drawn)
